TRPC4 act: TRPC4 (mouse) channel activation; 310,000 compounds, 0.49% hits; HEK293 TRPC4beta/mu-opioid, Fluo4 calcium fluorescence; hits give high values; AID 2237; Q9QUQ5; B-score at 10 µM;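 active means B-score above 5 SD of library B-scores, and initial fluorescence ratio not above library mean plus 5 SD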;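 further: positive B-score marks a calcium rise read as TRPC4 activation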
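Material: TRPC4beta and mu-opioid receptor HEK293 stable cells | Incubation: 45 min room-temperature Fluo4 loading, 110 s read | Detection: Kinetic Fluo4 calcium fluorescence | Measure: Integrated baseline-normalised fluorescence ratio, converted to per-well B score | Benchmarks: Low control buffer alone, high control maximal DAMGO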
TRPC6 inh: mouse TRPC6 channel inhibition; HEK293-TRPC6, membrane potential dye, ACh-evoked depolarization; hits give low values; AID 2553; B-score at 10 µM; Q61143; 310,000 compounds, 1.1% hits;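 active means B-score under library mean minus 3 SD, initial fluorescence not abnormally high, positive integrated signal ratio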;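 further: B-score derived from integrated fluorescence ratio over the kinetic read; more negative B-score means stronger inhibition of depolarization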
Target sequence (Q61143 whole entry, looked up): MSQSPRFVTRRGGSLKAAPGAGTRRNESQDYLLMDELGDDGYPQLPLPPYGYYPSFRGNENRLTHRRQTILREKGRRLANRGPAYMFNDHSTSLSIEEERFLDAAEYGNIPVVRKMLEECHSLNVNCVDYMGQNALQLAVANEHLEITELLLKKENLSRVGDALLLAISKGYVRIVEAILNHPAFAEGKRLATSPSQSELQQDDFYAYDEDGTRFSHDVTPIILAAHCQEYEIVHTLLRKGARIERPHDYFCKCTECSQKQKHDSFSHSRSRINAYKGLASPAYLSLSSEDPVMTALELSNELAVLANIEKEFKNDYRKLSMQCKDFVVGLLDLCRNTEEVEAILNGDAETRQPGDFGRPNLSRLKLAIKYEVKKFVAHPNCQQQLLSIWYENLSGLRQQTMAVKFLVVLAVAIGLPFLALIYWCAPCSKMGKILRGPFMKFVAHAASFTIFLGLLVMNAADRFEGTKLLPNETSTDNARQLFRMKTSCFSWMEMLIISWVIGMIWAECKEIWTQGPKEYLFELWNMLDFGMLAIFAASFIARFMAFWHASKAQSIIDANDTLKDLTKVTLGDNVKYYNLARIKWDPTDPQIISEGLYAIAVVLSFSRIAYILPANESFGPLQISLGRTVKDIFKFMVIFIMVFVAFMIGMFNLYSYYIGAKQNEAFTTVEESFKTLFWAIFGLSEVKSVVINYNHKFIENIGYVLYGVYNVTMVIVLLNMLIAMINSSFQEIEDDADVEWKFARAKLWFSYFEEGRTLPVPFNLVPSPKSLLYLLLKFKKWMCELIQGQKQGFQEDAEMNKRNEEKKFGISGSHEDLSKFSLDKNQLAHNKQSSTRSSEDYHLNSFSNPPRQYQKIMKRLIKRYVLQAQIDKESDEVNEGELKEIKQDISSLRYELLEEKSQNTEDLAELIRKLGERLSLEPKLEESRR
TRPC4 inh: TRPC4 (mouse) channel inhibition | Q9QUQ5 | HEK293 TRPC4beta/mu-opioid, DAMGO-evoked Fluo4 calcium flux; hits give low values | B-score at 10 µM | 300,000 compounds, 0.39% hits;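 active means B-score over 3 SD under the library average, no early fluorescence shift, positive overall ratio signal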
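Assay system: HEK293 cells with stable TRPC4beta plus mu-opioid receptor expression; Probe or stimulus: DAMGO in two steps, submaximal then maximal; Dosing: single-point compound dosing; Measured by: Fluo4 calcium-dye fluorescence, kinetic read; Read-out basis: B score from integrated Fluo4 fluorescence ratio.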
TRPC4 PAM: allosterically enhances the mouse TRPC4 cation channel. HEK293 TRPC4beta/mu-opioid, DAMGO EC20, Fluo-4 Ca2+ flux; hits give high values. B-score at 10 µM. Q9QUQ5. AID 2227. 310,000 compounds, 0.42% hits;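 active means B-score of calcium response area above 5 SD of library B-scores, with initial fluorescence ratio within 5 SD of library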;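 further: B-score of integrated fluorescence ratio over time as area under calcium response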
TRPC6 act: mouse TRPC6 channel activation | HEK293-TRPC6 membrane potential dye fluorescence; hits give high values | 310,000 compounds, 0.13% hits | B-score at 10 µM | Q61143 | AID 2550;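 active means B-score of the integrated fluorescence ratio above library mean plus 3 SD, and starting fluorescence ratio within library mean plus 5 SD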;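 further: higher score means more depolarization so channel activation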
TRPC4 sel inh 2: second check of whether TRPC6 inhibitors also affect mouse TRPC4; shares compounds with TRPC6 inh; HEK293 TRPC4/MOR, membrane potential dye fluorescence; channel activated by saturating DAMGO dose; inhibition, % at 10 µM; 920 compounds, 42% hits;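 active means compounds whose fluorescence signal differed from control wells by over 3 SD, either direction, in both duplicate plates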
TRPC4 spec: tests whether TRPC6 inhibitors also affect mouse TRPC4 | shares compounds with TRPC6 inh | HEK293 TRPC4/mu-opioid, membrane potential fluorescence | activity change, negative = inhibition, % at 10 µM | 920 compounds, 61% hits;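 active means rise or fall in signal beyond 3 SD of buffer-only wells in both replicate plates, either sign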;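 further: integrated kinetic ratio of fluorescence range over baseline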
HEK293 MPD ctr 2-1: parental HEK293 nonspecific activity of TRPC6 inhibitors, second screen; shares compounds with TRPC6 inh; parental HEK293 membrane potential dye fluorescence; maximal acetylcholine challenge after compound addition; signal change vs control, % at 10 µM; 920 compounds, 31% hits;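 active means membrane potential signal moving either way by over 3 SD of the maximum-effect control, in both duplicate plates, meaning non-specific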
HEK293 MPD ctr-1: counter-screen for TRPC6 inhibitors: effect in parental HEK293 cells; shares compounds with TRPC6 inh; parental HEK293 membrane potential dye fluorescence; membrane potential signal change, % at 10 µM; 920 compounds, 60% hits; AID 2780;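 active means membrane potential signal shifting up or down by more than 3 SD of buffer-only wells, on both duplicate plates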
HEK293 MPD ctr-2: parental HEK293 nonspecific activity of TRPC6 modulators | shares compounds with TRPC6 inh | 2,400 compounds, 51% hits | membrane potential dye fluorescence | membrane potential signal change, % at 10 µM;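 active means membrane potential signal moves up or down beyond 5 SD from buffer-only wells, on both duplicate plates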
HEK293 MPD ctr 2-2: second check of TRPC6 modulator effects in parental HEK293 cells. shares compounds with TRPC6 inh. membrane potential dye fluorescence; after compound, maximal acetylcholine stimulation. inhibition, % at 10 µM. 2,400 compounds, 14% hits;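 active means membrane potential signal drops by more than 5 SD from the mean control signal, in both duplicate plates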;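 further: plate controls were acetylcholine ECmax control wells for no effect and buffer only wells for full effect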
TRPC4 ctr mod: mouse TRPC4 off-target activity of TRPC6 modulators; shares compounds with TRPC6 inh; HEK293 TRPC4/mu-opioid, membrane potential fluorescence; percent change from control (negative = decrease, positive = increase), % at 10 µM; 2,400 compounds, 69% hits; AID 488927;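 active means membrane potential signal moved up or down beyond 5 SD of buffer control wells, in both duplicate plates, actives on both sides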;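 further: plate controls were assay buffer wells for no effect and DAMGO maximal-effect wells for full effect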
TRPC4 ctr inh 2: second check of whether TRPC6 modulators also affect mouse TRPC4; shares compounds with TRPC6 inh; HEK293 TRPC4/mu-opioid, membrane potential dye fluorescence; stimulated with maximal-effect DAMGO; inhibition, % at 10 µM; 2,400 compounds, 55% hits;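 active means drop in membrane potential signal beyond 5 SD of the control wells in both duplicate plates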;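 further: TRPC4 counter screen for TRPC6 hits run under conditions tuned for TRPC6 not TRPC4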
TRPC6 inh conf: confirmation of mouse TRPC6 inhibitors. HEK293-TRPC6, membrane potential dye, ACh-evoked depolarization. inhibition, % at 10 µM. 3,300 compounds, 43% hits. shares compounds with TRPC6 inh. AID 488960;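 active means fluorescence ratio falls more than 5 SD below the full-stimulation control mean, in both duplicate runs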;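 further: integrated fluorescence ratio of peak minus minimum over baseline after agonist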
TRPC6 act confirm: confirmation of mouse TRPC6 activators | HEK293-TRPC6 membrane potential dye fluorescence, FDSS | AID 488961 | 2,800 compounds, 11% hits | activation, % at 10 µM | shares compounds with TRPC6 inh;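 active means ratio signal rise beyond 5 SD above unstimulated control wells' mean, seen in both duplicate runs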;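 further: plate controls were buffer EC0 wells for no effect and acetylcholine ECmax response for full effect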
Active calls of the source: *; i = inactive; / = no result shown. Compounds with a hit are over-represented: about 2.3% of the library has one in this group of screens.

SMILES	TRPC4 act	TRPC6 inh	TRPC4 inh	TRPC4 PAM	TRPC6 act	HEK293 MPD ctr-2	HEK293 MPD ctr 2-2	TRPC4 ctr mod	TRPC4 ctr inh 2	TRPC6 inh conf	TRPC6 act confirm	others
COc1ccc(-n2cc(CNCCCn3ccnc3)c(-c3cccc(F)c3)n2)cc1	i	-6*	i	i	i	i	i	-8.5%*	74%*	42%*	i
CCCCOC(=O)C[N+](C)(C)CCOC1CC2CCC1(C)C2(C)C (configuration not stated)	i	-5.2*	i	i	i	99%*	i	23%*	i	38%*	/
CCn1c(SCC(N)=O)nc2sc3c(c2c1=O)CCN(C)C3	i	-6*	i	i	i	-203%*	i	-36%*	36%*	44%*	i
COc1ccccc1CN1CC(C(=O)NCCCc2ccc(F)cc2)CCC1=O (configuration not stated)	i	i	i	i	i	/	/	/	/	/	/
CSc1nc(N)c2c3c(sc2n1)CN(C)CC3	i	-7*	i	i	i	-124%*	i	-25%*	i	i	i
C=CCN1C(=O)N(c2ccc(Cl)cc2)C(=O)C1CC(=O)Nc1ccc(F)cc1 (configuration not stated)	i	-5.8*	i	i	i	-66%*	i	-16%*	i	i	i
CCCn1c(NCc2c[nH]c3ccccc23)nc2ccccc21	i	-8.5*	i	i	i	/	/	/	/	i	i	TRPC4 sel inh 2=25%*;TRPC4 spec=-16%*;HEK293 MPD ctr 2-1=i;HEK293 MPD ctr-1=-209%*
CCOc1ccc2c(C)nc(NC3=NC(C)(C)C=C(C)N3)nc2c1	i	-5.1*	-9*	i	i	i	i	i	i	i	i
Cc1nc2ccc([N+](=O)[O-])cc2c(=O)n1Cc1ccc(Br)cc1	i	i	i	i	i	/	/	/	/	/	/
CN(C)CCCNC1CS(=O)(=O)CC1O (configuration not stated)	i	-7.2*	i	i	i	/	/	/	/	i	i	TRPC4 sel inh 2=i;TRPC4 spec=i;HEK293 MPD ctr 2-1=i;HEK293 MPD ctr-1=i
CCn1nccc1C(=O)Nc1nc2ccccc2n1CCN1CCCCC1	i	-6.8*	i	i	i	/	/	/	/	i	i	TRPC4 sel inh 2=68%*;TRPC4 spec=-11%*;HEK293 MPD ctr 2-1=i;HEK293 MPD ctr-1=i
CCSC(C)CC1C/C(=N/O)c2c(CC)noc2C1 (configuration not stated)	i	i	i	i	i	/	/	/	/	/	/
O=C(CNCC1CCCO1)Nc1ccc(N2CCCCCC2)cc1 (configuration not stated)	i	-6.3*	i	i	i	i	i	-16%*	33%*	i	i
COc1cc(-c2nc3ccc(C)cn3c2Nc2ccc3c(c2)OCCO3)ccc1O	i	-8.4*	i	i	i	/	/	/	/	i	i	TRPC4 sel inh 2=54%*;TRPC4 spec=-11%*;HEK293 MPD ctr 2-1=i;HEK293 MPD ctr-1=-322%*
COc1ccc(-c2csc(NC(=O)C3CC(=O)N(Cc4ccccc4)C3)n2)cc1OC (configuration not stated)	i	i	i	i	i	/	/	/	/	/	/
CCOC(=O)C1Cc2c([nH]c3ccccc23)CN1 (configuration not stated)	i	-8.6*	i	i	i	/	/	/	/	i	i	TRPC4 sel inh 2=i;TRPC4 spec=i;HEK293 MPD ctr 2-1=i;HEK293 MPD ctr-1=-0.1%*
CCN1CCN(C(=O)CCn2c(=O)c3cccn3c3cccnc32)CC1	i	i	i	i	i	/	/	/	/	/	/
Cc1ccc(-c2c[n+](CC(=O)Nc3c(C)cccc3C)c3n2CCC3)cc1	i	i	i	i	i	/	/	/	/	/	/
CCCCN(C)CCCNC(=O)c1cn(CC)c2ccc(S(=O)(=O)N3CCc4ccccc4C3)cc2c1=O	i	-6.9*	i	i	i	/	/	/	/	i	i	TRPC4 sel inh 2=52%*;TRPC4 spec=-18%*;HEK293 MPD ctr 2-1=i;HEK293 MPD ctr-1=-160%*
CCCCN(C)CCNC(=O)c1nn(-c2ccc(OC)cc2)c(=O)c2c1c1ccccc1n2C	i	-5.7*	i	i	i	i	i	-16%*	68%*	i	i
Cc1nc2c(c(=O)c3ccccc3n2C)c(=O)n1C1CCCCCC1	i	i	i	i	i	/	/	/	/	/	/
CCCCCCC(=O)N1CCCC(c2nc(-c3cccc(OC)c3)no2)C1 (configuration not stated)	i	-5.9*	i	i	i	i	i	10%*	30%*	64%*	/
N#CC1=C(N)Oc2cc(N)ccc2C1c1ccc(Cl)cc1 (configuration not stated)	i	i	i	i	12*	i	i	i	i	i	i
CC(=O)NNC(=S)NC(=O)c1ccc(C)cc1	i	i	i	i	i	/	/	/	/	/	/
OC(CNCC1CCCO1)Cn1c2ccc(Cl)cc2c2cc(Cl)ccc21 (configuration not stated)	i	i	i	i	i	/	/	/	/	/	/
c1ccc(CCNc2ccnc3cc4ccccc4cc23)cc1	i	i	i	i	i	/	/	/	/	/	/
CC(C)c1ccc(NC(=O)C2CCN(S(=O)(=O)c3ccc4c(c3)C(C)(C)C(=O)N4C)CC2)cc1	i	i	i	i	i	/	/	/	/	/	/
CCOc1cc(/C=N/NC(=O)CN2CCCCC2)ccc1OCc1ccc(Cl)cc1	i	i	i	i	i	/	/	/	/	/	/

Screening data (PubChem BioAssay)
